Results taken from ChEMBL document CHEMBL1145119, “Esters, retroesters, and a retroamide of palmitic acid: pool for the first selective inhibitors of N-palmitoylethanolamine-selective acid amidase” (J Med Chem, 2003).

Key:
[1] = biological target: T1, Fatty-acid amide hydrolase 1 (Rattus norvegicus) (UniProt P97612); assay: Compound was tested for the inhibition of fatty acid amide hydrolase from rat brain homogenates at 10 uM in buffer B of pH 9 by using 10 uM [3H]ethanolamine-labeled anandamide as substrate; type: tissue-based
T1 sequence (whole entry): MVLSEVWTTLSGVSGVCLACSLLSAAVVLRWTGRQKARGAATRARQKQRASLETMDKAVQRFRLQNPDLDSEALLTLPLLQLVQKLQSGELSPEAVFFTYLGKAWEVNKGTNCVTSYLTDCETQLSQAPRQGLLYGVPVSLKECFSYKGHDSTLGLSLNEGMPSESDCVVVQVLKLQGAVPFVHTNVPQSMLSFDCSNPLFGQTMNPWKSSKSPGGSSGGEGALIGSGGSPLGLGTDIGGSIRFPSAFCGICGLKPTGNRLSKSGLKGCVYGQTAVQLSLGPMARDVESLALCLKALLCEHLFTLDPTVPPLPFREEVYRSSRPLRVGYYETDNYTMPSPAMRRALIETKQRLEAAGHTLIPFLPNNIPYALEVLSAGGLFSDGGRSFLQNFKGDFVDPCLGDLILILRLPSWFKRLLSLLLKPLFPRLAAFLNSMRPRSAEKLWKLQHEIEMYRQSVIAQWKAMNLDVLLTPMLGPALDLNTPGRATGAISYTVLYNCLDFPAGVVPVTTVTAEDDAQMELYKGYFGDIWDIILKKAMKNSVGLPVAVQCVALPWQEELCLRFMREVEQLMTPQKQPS
Summary of the method: (§1)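 The rat brain homogenate FAAH assay used 10 μM [3H]-ethanolamine-labeled anandamide as substrate. Protein was 10 μg per assay at pH 6 and 3 μg at pH 9. Buffer A was 10 mM Tris-HCl and 1 mM EDTA with fatty acid-free BSA. Buffer B was 125 mM Tris, 1 mM EDTA, 0.2% glycerol, 0.02% Triton X-100 and 0.4 mM HEPES, without BSA. pH was adjusted with NaOH or HCl. Compounds were tested at 10, 30 and 100 μM. The value is percent inhibition.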

[2] = biological target: N-acylethanolamine-hydrolyzing acid amidase (Rattus norvegicus) (UniProt Q5KTC7); assay: Inhibition of N-palmitoylethanolamine-selective acid amidase (NPAA) from rat lung homogenates at 100 uM
Sequence of N-acylethanolamine-hydrolyzing acid amidase (Rattus norvegicus) (Q5KTC7 whole entry, looked up): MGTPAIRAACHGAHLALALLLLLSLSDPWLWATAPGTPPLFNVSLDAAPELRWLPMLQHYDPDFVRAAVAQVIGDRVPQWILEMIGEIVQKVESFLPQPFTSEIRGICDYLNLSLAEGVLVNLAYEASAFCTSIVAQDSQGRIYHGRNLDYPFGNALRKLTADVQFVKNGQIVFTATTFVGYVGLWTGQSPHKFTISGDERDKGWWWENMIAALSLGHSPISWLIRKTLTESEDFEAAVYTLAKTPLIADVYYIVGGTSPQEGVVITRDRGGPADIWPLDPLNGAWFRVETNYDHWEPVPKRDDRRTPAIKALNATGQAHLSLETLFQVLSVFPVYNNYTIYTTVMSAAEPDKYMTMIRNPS

[3] = biological target: T1, Fatty-acid amide hydrolase 1 (Rattus norvegicus); assay: Compound was tested for the inhibition of fatty acid amide hydrolase from rat brain homogenates at 10 uM in buffer A of pH 6 by using 30 uM [3H]ethanolamine-labeled anandamide as substrate; type: tissue-based
[4] = biological target: T1, Fatty-acid amide hydrolase 1 (Rattus norvegicus); assay: Compound was tested for the inhibition of fatty acid amide hydrolase from rat brain homogenates at 10 uM in buffer A of pH 6 by using 100 uM [3H]ethanolamine-labeled anandamide as substrate; type: tissue-based
[5] = biological target: T1, Fatty-acid amide hydrolase 1 (Rattus norvegicus); assay: Compound was tested for the inhibition of fatty acid amide hydrolase from rat brain homogenates at 10 uM in buffer B of pH 9 by using 100 uM [3H]ethanolamine-labeled anandamide as substrate; type: tissue-based
[6] = biological target: T1, Fatty-acid amide hydrolase 1 (Rattus norvegicus); assay: Compound was tested for the inhibition of fatty acid amide hydrolase from rat brain homogenates at 10 uM in buffer B of pH 6 by using 10 uM [3H]ethanolamine-labeled anandamide as substrate; type: tissue-based; summary of the method: as §1
[7] = system: RBL-2H3; assay: Compound was tested for the inhibition of [3H]anandamide Uptake in RBL-2H3 cells at 10 uM; type: functional; conditions: Rattus norvegicus
Summary of the method: (§2)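 RBL-2H3 cells (passage 38) were preincubated with compound (10, 30 or 100 μM). They were then exposed to 2 μM [3H]-arachidonoyl-labeled anandamide for 8 min. Uptake was taken as accumulation in cell wells minus parallel cell-free wells. 200 μM AM404 served as positive control in every assay. The value is percent inhibition of uptake.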

[8] = biological target: T1, Fatty-acid amide hydrolase 1 (Rattus norvegicus); assay: Compound was tested for the inhibition of fatty acid amide hydrolase from rat brain homogenates at 10 uM in buffer A of pH 9 by using 30 uM [3H]ethanolamine-labeled anandamide as substrate; type: tissue-based
[9] = system: RBL-2H3; assay: Compound was tested for the inhibition of [3H]anandamide Uptake in RBL-2H3 cells at 30 uM; type: functional; conditions: Rattus norvegicus; summary of the method: as §2
[10] = biological target: T1, Fatty-acid amide hydrolase 1 (Rattus norvegicus); assay: Inhibition of fatty acid amide hydrolase (FAAH) from rat brain homogenates at 10 uM; type: tissue-based
Summary of the method: (§3)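 Hydrolysis of [3H]-anandamide by rat brain homogenate was measured at assay pH 7.6. Compound was mostly tested over 0.5–100 μM, and percent inhibition is given at 10 and 100 μM. A value below 0 means activity remaining exceeded 100%.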

[11] = biological target: Cannabinoid receptor 1 (Homo sapiens) (UniProt P21554); assay: Binding affinity against human Cannabinoid receptor 1 using CHO-hCB1 transfected cell membrane and [3H]CP-55940 as radioligand at 10 uM
Sequence of Cannabinoid receptor 1 (Homo sapiens) (P21554 whole entry): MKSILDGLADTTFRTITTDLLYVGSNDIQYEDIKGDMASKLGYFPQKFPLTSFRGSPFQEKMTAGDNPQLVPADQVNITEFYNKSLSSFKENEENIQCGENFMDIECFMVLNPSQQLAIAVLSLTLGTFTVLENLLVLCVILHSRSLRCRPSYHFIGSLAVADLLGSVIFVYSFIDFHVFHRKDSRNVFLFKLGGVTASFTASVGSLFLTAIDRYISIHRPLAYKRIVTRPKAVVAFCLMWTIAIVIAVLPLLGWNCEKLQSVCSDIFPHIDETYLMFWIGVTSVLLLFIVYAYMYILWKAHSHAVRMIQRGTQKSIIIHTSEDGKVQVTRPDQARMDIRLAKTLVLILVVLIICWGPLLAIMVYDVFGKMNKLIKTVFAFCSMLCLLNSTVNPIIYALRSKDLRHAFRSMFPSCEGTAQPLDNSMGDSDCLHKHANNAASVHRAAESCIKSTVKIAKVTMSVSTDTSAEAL
Summary of the method: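 Membranes from CHO cells transfected with human CB1 were incubated with 1 nM [3H]-CP55,940 and test compound at 10 μM. Nonspecific binding was defined with 10 μM HU-210. The value is percent inhibition of specific radioligand binding.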

[12] = system: RBL-2H3; assay: Compound was tested for the inhibition of [3H]anandamide Uptake in RBL-2H3 cells at 100 uM; type: functional; conditions: Rattus norvegicus; summary of the method: as §2
[13] = biological target: T1, Fatty-acid amide hydrolase 1 (Rattus norvegicus); assay: Inhibition of fatty acid amide hydrolase (FAAH) from rat brain homogenates at 100 uM; type: tissue-based; summary of the method: as §3
[14] = biological target: T1, Fatty-acid amide hydrolase 1 (Rattus norvegicus); assay: Compound was tested for the inhibition of fatty acid amide hydrolase from rat brain homogenates at 10 uM in buffer A of pH 6 by using 10 uM [3H]ethanolamine-labeled anandamide as substrate; summary of the method: as §1
[15] = biological target: T1, Fatty-acid amide hydrolase 1 (Rattus norvegicus); assay: Compound was tested for the inhibition of fatty acid amide hydrolase from rat brain homogenates at 10 uM in buffer A of pH 9 by using 10 uM [3H]ethanolamine-labeled anandamide as substrate; type: tissue-based; summary of the method: as §1
[16] = biological target: Cannabinoid receptor 2 (Homo sapiens) (UniProt P34972); assay: Binding affinity against human CB2 receptor by using CHO-hCB2 transfected cell membrane [3H]WIN-55212-2 as radioligand at 10 uM
Sequence of Cannabinoid receptor 2 (Homo sapiens) (P34972 whole entry): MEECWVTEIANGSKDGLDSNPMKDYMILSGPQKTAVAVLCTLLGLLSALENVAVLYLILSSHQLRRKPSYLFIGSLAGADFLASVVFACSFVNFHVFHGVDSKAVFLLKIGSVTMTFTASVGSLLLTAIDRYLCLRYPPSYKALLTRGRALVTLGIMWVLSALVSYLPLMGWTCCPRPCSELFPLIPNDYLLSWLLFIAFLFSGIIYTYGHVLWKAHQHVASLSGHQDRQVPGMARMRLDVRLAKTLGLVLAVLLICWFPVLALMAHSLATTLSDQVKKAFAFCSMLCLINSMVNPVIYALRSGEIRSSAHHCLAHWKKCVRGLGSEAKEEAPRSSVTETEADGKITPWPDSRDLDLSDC
Summary of the method: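 Membranes from CHO cells transfected with human CB2 were incubated with 1 nM [3H]-WIN55,212-2 and test compound at 10 μM. Nonspecific binding was defined with 10 μM HU-210. The value is percent inhibition of specific radioligand binding.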

[17] = biological target: T1, Fatty-acid amide hydrolase 1 (Rattus norvegicus); assay: Compound was tested for the inhibition of fatty acid amide hydrolase from rat brain homogenates at 10 uM in buffer B of pH 6 by using 100 uM [3H]ethanolamine-labeled anandamide as substrate; type: tissue-based
[18] = biological target: T1, Fatty-acid amide hydrolase 1 (Rattus norvegicus); assay: Compound was tested for the inhibition of fatty acid amide hydrolase from rat brain homogenates at 10 uM in buffer A of pH 9 by using 100 uM [3H]ethanolamine-labeled anandamide as substrate; type: tissue-based
[19] = species: Rattus norvegicus; assay: Compound was tested for the inhibition of N-palmitoylethanolamine-selective acid amidase (NPAA) from rat lung homogenates at 100 uM
Summary of the method: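 Enzyme (12 μg protein) was solubilized from the 12 000 × g pellet of rat lung homogenate. It was incubated with 100 μM [14C]-N-palmitoylethanolamine (10 000 cpm) and 100 μM compound for 30 min at 37 °C. Buffer was 50 mM citrate–sodium phosphate, pH 5.0, with 3 mM DTT and 0.1% Triton X-100. Radioactivity was read by imaging scan. The value is percent inhibition.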

| Compound | inhibition [1] [%] | inhibition [2] [%] | inhibition [3] [%] | inhibition [4] [%] | inhibition [5] [%] | inhibition [6] [%] | inhibition at 10 µM [7] [%] | inhibition [8] [%] | inhibition at 30 µM [9] [%] | inhibition [10] [%] | inhibition [11] [%] | inhibition at 100 µM [12] [%] | inhibition [13] [%] | inhibition [14] [%] | inhibition [15] [%] | inhibition [16] [%] | inhibition [17] [%] | inhibition [18] [%] | inhibition [19] [%] |
| --- | --- | --- | --- | --- | --- | --- | --- | --- | --- | --- | --- | --- | --- | --- | --- | --- | --- | --- | --- |
| CCCCCCCCCCCCCCCCOC(=O)CC [HEXADECYLPROPIONATE] | < 0 | 71 | < 0 | < 0 | < 0 | 5 | 11 | 21 | 12 | < 0 | 12 | 15 | < 0 | 2 | 26 | 2 | < 0 | 4 |  |
| CCCCCCCCCCCCCCCC(=O)OC1CCCCC1 [CYCLOHEXYL PALMITATE] | 12 | 84 | 2 | 37 | 46 | 20 | 5 | 17 | 16 | 6 | 14 | 29 | 36 | 8 | 5 | 6 | 51 | 12 |  |
| CCCCCCCCCCCCCCCC(=O)OCCCl |  | 55 |  |  |  |  |  |  |  | 27 | 14 |  | 45 |  |  | 6 |  |  |  |
| CCCCCCCCCCCCCCCC(=O)OC(C)C |  | 44 |  |  |  |  |  |  |  | < 0 | 8 |  | < 0 |  |  | 0.5 |  |  |  |
| CCCCCCCCCCCCCCCC(=O)OCc1ccccc1 |  | 50 |  |  |  |  |  |  |  | 6 | 5 |  | 24 |  |  | 5 |  |  |  |
| C=CCOC(=O)CCCCCCCCCCCCCCC |  | 48 |  |  |  |  |  |  |  | 16 | 2 |  | 36 |  |  | 1 |  |  |  |
| CCCCCCCCCCCCCCCC(=O)NC |  | 30 |  |  |  |  |  |  |  | 35 | 3 |  | 68 |  |  | 8 |  |  |  |
| CCCCCCCCCCCCCCCC(=O)OCCBr |  | 45 |  |  |  |  |  |  |  | 19 | 2 |  | 31 |  |  | 2 |  |  |  |
| CCCCCCCCCCCCCCCC(=O)OC |  |  |  |  |  |  |  |  |  | 18 | 11 |  | 69 |  |  | 14 |  |  | 64 |
| CCCCCCCCCCCCCCCC(=O)NC1CCCCC1 |  | 23 |  |  |  |  |  |  |  | 8 | 34 |  | 11 |  |  | 8 |  |  |  |
| CCCCCCCCCCCCCCCC(=O)OC(C)(C)C |  | 23 |  |  |  |  |  |  |  | < 0 | 14 |  | < 0 |  |  | 14 |  |  |  |
| CCCCCCCCCCCCCCCC(=O)NC(C)C |  | 25 |  |  |  |  |  |  |  | 30 | 25 |  | 52 |  |  | 12 |  |  |  |
| CCCCCCCCCCCCCCCCOC(C)=O |  | 68 |  |  |  |  |  |  |  | < 0 | 10 |  | < 0 |  |  | 9 |  |  |  |
| CCCCCCCCCCCCCCCC(=O)NCCO |  | 34 |  |  |  |  |  |  |  | 49 | 24 |  | 68 |  |  | 14 |  |  |  |
| CCCCCCCCCCCCCCCNC(=O)CCO | 6 | 77 |  | 2 | < 0 | 11 | 8 | 5 | 13 | < 0 | 4 | 28 | 8 | 8 | 20 | 3 | 16 | 7 |  |
